The text below walks through data of article PMC6675461 (Bioorganic & medicinal chemistry, 2009).

In assay [1] the test system is three melanoma cell lines (B16-F1, A375, WM-164). The experiment in a line: SRB assay, average over melanoma cell lines and selectivity vs fibroblast. Type of assay: cell-based, human, mouse. The settings on record: Fibroblast. For orientation: Sulforhodamine B stains cellular protein and so reports cell mass.
For assay [2], the system named is four prostate cancer cell lines (DU 145, PC-3, LNCaP, PPC-1). Kind of assay: SRB assay, average over prostate cancer cell lines and selectivity vs RH7777. The settings on record: for pIC50: Homo sapiens, RH7777, read-out: Aver. (average IC50 of four prostate cells IC50s). Type of assay: cell-based, human. The essentials:
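The control line was LPL receptor-negative RH7777 in DMEM/10% FBS. The prostate IC50s were averaged. Selectivity = IC50 in RH7777 divided by the average tumor-cell IC50.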

Setting [3] is: read-out: IC50 range over melanoma cell lines.
The mark [4] stands for this setting: read-out: Aver. (average IC50 of three melanoma cells IC50s).

pIC50: −log10 of the molar value. Where a name gives a salt, the structure may show the parent alone. Read-outs that look alike come from different tables or passages of the source.

For orientation: pIC50 means the IC50 on a negative log10 scale, so that one unit is a factor of ten. In the case of `CCCCCCCCCCCCCCCCNC(=O)[C@@H]1CSC(c2ccccc2)N1` (mixture of isomers) [Compound 3ja, (2RS,4R)-2-Phenyl-thiazolidine-4-carboxylic acid hexadecylamide], the pIC50 in assay [1] (setting [3]) was 5.68 to 6.15. In the case of `CCCCCCCCC/C=C/CCCCCCCNC(=O)[C@@H]1CSC(c2cc(OC)c(OC)c(OC)c2)N1` (stereo partly drawn) [Compound 3ac, (2RS,4R)-2-(3,4,5-Trimethoxy-phenyl)-thiazolidine-4-carboxylic acid octadec-8-trans-enylamide], the pIC50 in assay [1] (setting [4]) was 5.70; in assay [2] it was 6.10.

For `CCCCCCCCCCCCCCCCNC(=O)[C@@H]1CSC(c2cccc(OC)c2)N1` (mixture of isomers) [Compound 3da, (2RS,4R)-2-(3-Methoxy-phenyl)-thiazolidine-4-carboxylic acid hexadecylamide], the pIC50 is 5.70 in assay [1] (setting [4]) and 6.15 in assay [2]. On to `CCCCCCCCC#CCCCCCCCCCNC(=O)[C@@H]1CSC(c2ccc(NC(C)=O)cc2)N1` (mixture of isomers) [Compound 3ii, (2RS,4R)-2-(4-Acetylamino-phenyl)-thiazolidine-4-carboxylic acid nonadec-10-ynylamide], for which, in assay [2], the pIC50 was 5.77. On to `CCCCCCCCCCCCCCCCNC(=O)[C@@H]1CSC(c2ccccc2OC)N1` (mixture of isomers) [Compound 3ca, (2RS,4R)-2-(2-Methoxy-phenyl)-thiazolidine-4-carboxylic acid hexadecylamide], for which the values for the negative-log IC50 (pIC50) in assay [1] (setting [4]) and in assay [2] were 5.49 and 5.32, respectively. As to `CCCCCCCCCCCCCCCCNC(=O)[C@@H]1CSC(c2ccc(OC)cc2)N1` (mixture of isomers) [Compound 3ea, (2RS,4R)-2-(4-Methoxy-phenyl)-thiazolidine-4-carboxylic acid hexadecylamide], the negative logarithm of the IC50 (pIC50) in assay [1] (setting [4]) and in assay [2] was 5.80 in each case. Consider `CCCCCCCCC/C=C/CCCCCCCNC(=O)[C@@H]1CSC(c2ccc(OC)c(OC)c2)N1` (mixture of isomers) [Compound 3bc, (2RS,4R)-2-(3,4-Dimethoxy-phenyl)-thiazolidine-4-carboxylic acid (E)-octadec-8-enylamide], for which the pIC50 in assay [2] was 5.92.

With `CCCCCCCCC/C=C\CCCCCCCNC(=O)[C@@H]1CSC(c2ccccc2)N1` (mixture of isomers) [Compound 3jb, (2RS,4R)-2-Phenyl-thiazolidine-4-carboxylic acid (Z)-octadec-8-enylamide], the pIC50 in assay [1] (setting [4]) is 5.36; in assay [2] it was 5.77. With `CCCCCCCCCCCCCCCCNC(=O)[C@@H]1CSC(c2ccc(NC(=O)CCl)cc2)N1` (stereo partly drawn) [Compound 15b, (2RS,4R)-2-[4-(2-Chloro-acetylamino)-phenyl]-thiazoli-dine-4-carboxylic acid hexadecylamide], the negative-log IC50 (pIC50) was 4.40 in assay [1] (setting [4]), 3.94 to 5.24 in assay [1] (setting [3]) and 6.00 in assay [2]. With `CCCCCCCCCCCCCCCCNC(=O)CNCc1ccc(NC(C)=O)cc1` [Compound 16d, 2-(4-Acetylamino-benzylamino)-N-hexadecyl-acetamide], in assay [1] (setting [3]), the pIC50 was 4.92 to 4.99. Turning to `CCCCCCCCC/C=C\CCCCCCCNC(=O)[C@@H]1CSC(c2cc(OC)c(OC)c(OC)c2)N1` (stereo partly drawn) [Compound 3ab, (2RS,4R)-2-(3,4,5-Trimethoxy-phenyl)-thiazolidine-4-carboxylic acid octadec-8-cis-enylamide], the pIC50 in assay [1] (setting [4]) was 5.55; in assay [2] it was 6.00. In the case of `CC(=O)Nc1ccc(C2N[C@H](C(=O)NC3C4CC5CC(C4)CC3C5)CS2)cc1` (mixture of isomers) [Compound 3ic, (2RS,4R)-2-(4-Acetylamino-phenyl)-thiazolidine-4-carboxylic acid adamantan-2-ylamide], the negative logarithm of the IC50 (pIC50) in assay [1] (setting [4]) was 4.10.

For the compound `CCCCCCCCCCCCCCCCCCNC(=O)[C@@H]1CSC(c2ccc(OC)c(OC)c2)N1` (mixture of isomers) [Compound 3ba, (2RS,4R)-2-(3,4-Dimethoxy-phenyl)-thiazolidine-4-carboxylic acid octadecylamide], the negative-log IC50 (pIC50) in assay [1] (setting [4]) is 5.10; in assay [2], 5.49. With `CCCCCCCCCCCCCCCCCCNC(=O)[C@@H]1CSC(c2cc(OC)c(OC)c(OC)c2)N1` (mixture of isomers) [Compound 3aa, (2RS,4R)-2-(3,4,5-Trimethoxy-phenyl)-thiazolidine-4-carboxylic acid octadecylamide], the “fold more potent than 1a against prostate cancer cells” value in assay [2] (from average IC50) is on record as 2.4 fold. Take `CC(=O)Nc1ccc(C2N[C@H](C(=O)Nc3ccc(-c4ccccc4)cc3)CS2)cc1` (mixture of isomers) [Compound 3if, (2RS,4R)-2-(4-Acetylamino-phenyl)-thiazolidine-4-carboxylic acid biphenyl-4-ylamide]: the negative logarithm of the IC50 (pIC50) in assay [1] (setting [4]) is 5.28. For `CCCCCCCCCCCCCCCCNC(=O)[C@@H](N)CSCc1ccccc1` [Compound 16c, (2R)-2-Amino-3-benzylsulfanyl-N-hexadecyl-propionamide], the pIC50 in assay [1] (setting [3]) was 4.82 to 4.89.

As to `CCCCCCCCCCCCCCCCNC(=O)[C@@H](N)CSC` [Compound 16a, (2R)-2-Amino-N-hexadecyl-3-methylsulfanyl-propion-amide], the negative-log IC50 (pIC50) in assay [1] (setting [3]) is 4.84 to 4.89.

For the compound `CCCCCCCCCCCCCCCCNC(=O)[C@@H]1CSC(c2ccc(NC(N)=O)cc2)N1` (mixture of isomers) [Compound 15c, (2RS,4R)-2-(4-Ureido-phenyl)-thiazolidine-4-carboxylic acid hexadecylamide], the pIC50 in assay [1] (setting [4]) is 5.41; in assay [2] it was 5.70.

On to `CCCCCCCCCCCCCCCCOC(=O)[C@@H]1CSC(c2ccc(NC(C)=O)cc2)N1` (mixture of isomers) [Compound 5, (2RS,4R)-2-(4-Acetylamino-phenyl)-thiazolidine-4-carboxylic acid hexadecyl ester], for which the negative-log IC50 (pIC50) in assay [1] (setting [4]) was 4.53. On the same count and under the same terms, in the case of `CC(=O)Nc1ccc(C2N[C@H](C(=O)NC34CC5CC(CC(C5)C3)C4)CS2)cc1` (mixture of isomers) [Compound 3ib, (2RS,4R)-2-(4-Acetylamino-phenyl)-thiazolidine-4-carboxylic acid adamantan-1-ylamide] it was 3.92. `CCCCCCCCCCCCCCCCNC(=O)[C@@H]1CSC(c2ccc(N(C)C)cc2)N1` (mixture of isomers) [Compound 3fa, (2RS,4R)-2-(4-Dimethylamino-phenyl)-thiazolidine-4-carboxylic acid hexadecylamide]: the pIC50 in assay [2] was 5.55. For the compound `CCCCCCCCCCCCCCCCNC[C@@H]1CSC(c2ccccc2)N1` (mixture of isomers) [Compound 8a, (2RS,4R)-Hexadecyl-(2-phenyl-thiazolidin-4-ylmethyl)-amine hydrochloride], in assay [1] (setting [4]), the pIC50 is 5.12.

With `CCCCCCCCCCCCCCCCNC(=O)[C@@H]1CSC(c2ccc(NS(C)(=O)=O)cc2)N1` (mixture of isomers) [Compound 15a, (2RS,4R)-2-(4-Methanesulfonylaminophenyl)-thiazolidine-4-carboxylic acid hexadecylamide], the figures for the pIC50 in assay [1] (setting [4]) and in assay [1] (setting [3]) were 4.22 and 3.94 to 5.24, respectively. Regarding `CCCCCCCCCCCCCCCCNC(=O)[C@@H]1CSC(c2ccc(N)cc2)N1` (mixture of isomers) [Compound 13b, (2RS,4R)-2-(4-Amino-phenyl)-thiazolidine-4-carboxylic acid hexadecylamide], in assay [2], the pIC50 was 5.74.
